Assay results taken from article PMC4297623 (Nature, 2011).
Like-named read-outs stand apart in the source and are kept apart here.

What was measured:
EBI2 [1] = target: T1, EBI2 (Homo sapiens, UniProt P32249); assay: GTPγ35S binding functional assay; format: biochemical
EBI2 [2] = target: T1, EBI2; assay: Calcium mobilization; format: cell-based
EBI2 [3] = target: T1, EBI2; assay: Radioligand binding to membranes from EBI2 expressing CHO cells
31 different GPCRs = assay: Panel of GPCR assays; format: cell-based
[4] = tested on: 8 different nuclear hormone receptors including LXR; assay: Panel of reporter gene assays against nuclear hormone receptors; format: cell-based; settings: 8 nuclear hormone receptors including LXR
RS11846 cells = assay: Transwell migration of RS11846 cells; format: cell-based; settings: transwell assay
EBI2 [5] = target: T1, EBI2; format: cell-based
[6] = tested on: Membranes from parental cells lacking EBI2 receptor; assay: Radioligand binding to membranes from parental cells lacking EBI2; settings: data not shown
[7] = tested on: EBI2 expressing cell line (M12); assay: Migration bioassay with EBI2 expressing reporter cell line; format: cell-based; settings: attraction of EBI2 expressing cell line (Fig. S8c)
Procedure, shortened: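 Chemoattraction bioassay: M12 reporter cells, with or without EBI2, exposed to the oxysterol ligand; read-out is migration of cells toward it. The same assay was also run on spleen and lymph node tissue extracts from wild-type and Ch25h-deficient mice.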

[8] = tested on: bone marrow-derived dendritic cells; assay: Transwell migration of bone marrow-derived dendritic cells; format: cell-based, mice; settings: transwell assay
Procedure, shortened: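 Dendritic cells derived from the bone marrow of wild-type and Ebi2(−/−) mice, tested side by side for transwell migration toward oxysterol test compounds. Samples run in quadruplicate.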

[9] = tested on: EBV-infected human B cell line; assay: Transwell migration of EBV-infected B cells; format: cell-based; settings: transwell assay; bell shaped activity curve
Procedure, shortened: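 Transwell chemotaxis of an EBV-infected human B cell line toward oxysterol test compounds in the lower chamber. Samples run in duplicate.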

[10] = tested on: Parental cells lacking the EBI2 receptor; assay: Calcium mobilization in parental cell line lacking EBI2; format: cell-based; settings: parental cell line without EBI2
[11] = read-out: GTPγ^35S Binding EC50, n = 3-4, ± standard deviation
[12] = read-out: Ca^2+ Fluorescence EC50, FLIPR, CHO cells stably expressing EBI2, n = 3-4, ± standard deviation
[13] = read-out: [^3H]-7α, 25-OHC Binding IC50, displacement of 10 nM 3H-7α, 25-OHC from membranes of EBI2 expressing CHO cells, n = 3-4, ± standard deviation

T1 sequence (P32249 whole entry): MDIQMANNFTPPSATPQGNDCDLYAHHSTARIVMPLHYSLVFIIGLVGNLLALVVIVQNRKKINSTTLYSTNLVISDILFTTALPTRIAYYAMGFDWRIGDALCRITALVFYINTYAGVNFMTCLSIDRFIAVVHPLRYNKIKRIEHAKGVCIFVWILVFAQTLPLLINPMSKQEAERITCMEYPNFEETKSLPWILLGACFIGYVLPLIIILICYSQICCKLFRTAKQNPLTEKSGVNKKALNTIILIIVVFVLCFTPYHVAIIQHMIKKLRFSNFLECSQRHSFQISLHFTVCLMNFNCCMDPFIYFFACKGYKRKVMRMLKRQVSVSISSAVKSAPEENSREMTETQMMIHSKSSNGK

For `CC(C)CCC[C@@H](C)[C@H]1CC[C@H]2[C@@H]3CC=C4C[C@@H](O)CC[C@]4(C)[C@H]3CC[C@]12C` [cholesterol], the EC50 (EBI2 [1]) was greater than 10 µM, the EC50 (EBI2 [2]) was greater than 10 µM and the IC50 (EBI2 [3]) was greater than 10 µM.
With `C[C@@H](CO)CCC[C@@H](C)[C@H]1CC[C@H]2[C@@H]3[C@H](O)C=C4C[C@@H](O)CC[C@]4(C)[C@H]3CC[C@]12C` [7α, 27-OHC] the “interaction with other GPCRs” value (31 different GPCRs) was “In none of these assays did we see a significant interaction”, the EC50 (EBI2 [1]; [11]) was 0.005 ± 0.002 µM and the EC50 (EBI2 [2]; [12]) was 0.005 ± 0.004 µM. For the same compound, the IC50 (EBI2 [3]; [13]) was 0.362 ± 0.032 µM and the “interaction with nuclear hormone receptors” value [4] was “In none of these assays did we see a significant interaction”.
In the case of pertussis toxin, the “effect on oxysterol-mediated attraction of RS11846 cells” value (RS11846 cells; presence of pertussis toxin) is reported as “could be blocked”.
`C[C@H](CCCC(C)(C)O)[C@H]1CC[C@H]2[C@@H]3[C@@H](O)C=C4C[C@@H](O)CC[C@]4(C)[C@H]3CC[C@]12C` [7β, 25-OHC, cholest-5-ene-3β, 7β, 25-triol] showed an EC50 (EBI2 [5]) of roughly 0.05 µM.
Work on `C[C@H](CCCC(C)(C)O)[C@H]1CC[C@H]2[C@@H]3CC=C4C[C@@H](O)CC[C@]4(C)[C@H]3CC[C@]12C` [25-OHC] yielded an EC50 (EBI2 [1]; [11]) of 0.727 ± 0.232 µM, an EC50 (EBI2 [2]; [12]) of 3.03 ± 2.65 µM and an IC50 (EBI2 [3]; [13]) greater than 10 µM.
With `[3H]C1(O)C=C2CC(O)CCC2(C)C2CCC3(C)C(C(C)CCCC(C)(C)O)CCC3C21` (stereo not drawn) [[^3H]-7β, 25-OHC] the “specific binding of radioligand to EBI2 membranes” value (EBI2 [3]; EBI2 membranes) was “no specific binding”.
For `[3H]C1(O)C=C2CC(O)CCC2(C)C2CCC3(C)C(C(C)CCCC(C)(C)O)CCC3C21` (stereo not drawn) [[^3H]-7α, 25-OHC], the “binding of radioligand to membranes from parental cells” value [6] was “did not bind”.
For `C[C@H](CCCC(C)(C)O)[C@H]1CC[C@H]2[C@@H]3[C@H](O)C=C4C[C@@H](O)CC[C@]4(C)[C@H]3CC[C@]12C` [7α, 25-OHC, 5-cholesten-3β, 7α, 25-triol], the “interaction with other GPCRs” value (31 different GPCRs) was “In none of these assays did we see a significant interaction”, the sensitivity of bioassay [7] was “subnanomolar sensitivity” and the “migration of BMDC from wild type and Ebi2(−/−) animals” value [8] was “only wild type cells migrate”. The “chemoattraction of EBV-infected B cells” value [9] was “can potently attract”, the EC50 (EBI2 [2]) was 0.002 ± 0.002 µM and the “calcium response of parental cells lacking EBI2” value [10] was “did not respond”. For the same compound, the “chemoattraction of RS11846 cells” value (RS11846 cells; bell shaped activity curve) was “can potently attract” and the “interaction with nuclear hormone receptors” value [4] was “In none of these assays did we see a significant interaction”.
With `CO[C@H]1C=C2C[C@@H](O)CC[C@]2(C)[C@H]2CC[C@]3(C)[C@@H]([C@H](C)CCCC(C)C)CC[C@H]3[C@H]12` [7-methoxy derivate of 7β-OHC] the “activation of EBI2” value (EBI2 [5]; initial test of candidates (Fig. S3)) was “did not activate EBI2”.
`C[C@@H](CO)CCC[C@@H](C)[C@H]1CC[C@H]2[C@@H]3[C@@H](O)C=C4C[C@@H](O)CC[C@]4(C)[C@H]3CC[C@]12C` [7β, 27-OHC] showed an EC50 (EBI2 [1]; [11]) of 0.125 ± 0.066 µM, an EC50 (EBI2 [2]; [12]) of 0.31 ± 0.261 µM and an IC50 (EBI2 [3]; [13]) greater than 10 µM.
